Screens (PubChem BioAssay)
CAL PDZ FP-1: blocks peptide binding to human CAL PDZ domain; Q9HD26; purified CAL PDZ, TMR-peptide fluorescence polarization, 1 h; inhibition, % at 20 µM; hit rate 0.02% among 330,000;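 active = highest replicate inhibition of at least 40%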
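Material: tagged CAL PDZ protein CerCALP, purified; buffer or medium: sodium phosphate/NaCl buffer pH 7.4 with TCEP, IgG, Thesit; also added: fluorescent TMR peptide probe; schedule: 1 h incubation at room temperature before polarization reading; technique: fluorescence polarization from S- and P-plane intensities, G-factor corrected; control set: unlabelled peptide and DMSO controls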
DYRK1A inh: inhibitors of rat Dyrk1A kinase; inhibition, % at 12.5 µM; Q63470; hit rate 0.43% among 310,000; ADP-Glo luminescence, NFATc1 peptide; AID 504441; in the data active = inhibition above about 50%
Rtt109 Vps75: C. albicans Rtt109 histone acetyltransferase inhibition | Q5AAJ8 | hit rate 0.16% among 330,000 | AID 540336 | inhibition, % at 34.9 µM | purified Rtt109/Vps75, ThioGlo CoA-SH fluorescence, 4 h;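 active = inhibition of at least 50% in every replicate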
Target sequence (Q5AAJ8 whole entry, looked up): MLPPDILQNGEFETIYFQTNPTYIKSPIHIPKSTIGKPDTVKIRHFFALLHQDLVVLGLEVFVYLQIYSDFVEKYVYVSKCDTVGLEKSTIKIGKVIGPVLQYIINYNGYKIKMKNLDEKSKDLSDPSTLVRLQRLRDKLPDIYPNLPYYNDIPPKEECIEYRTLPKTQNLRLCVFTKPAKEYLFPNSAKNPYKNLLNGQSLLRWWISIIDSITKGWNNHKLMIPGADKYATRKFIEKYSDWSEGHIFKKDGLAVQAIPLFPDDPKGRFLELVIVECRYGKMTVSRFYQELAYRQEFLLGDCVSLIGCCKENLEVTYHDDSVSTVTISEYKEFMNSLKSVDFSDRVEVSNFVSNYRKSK
CAL PDZ FP-2: inhibitors of human CAL PDZ peptide binding | Q9HD26 | purified CAL PDZ, TMR-peptide fluorescence polarization, 1 h | inhibition, % at 24.9 µM | hit rate 0.92% among 300,000;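 active = mean inhibition of at least 30% with at least half of replicates also reaching 30%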
ALR inh: inhibitors of human sulfhydryl oxidase ALR | hit rate 3.8% among 290,000 | purified ALR, DTT oxidation, H2O2 HRP-luminol luminescence | P55789 | inhibition, % (concentration not given with the values) | AID 485317;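 active = mean replicate inhibition above about 79%, with every replicate also reaching it, limit read from the data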
Target sequence (P55789 whole entry, looked up): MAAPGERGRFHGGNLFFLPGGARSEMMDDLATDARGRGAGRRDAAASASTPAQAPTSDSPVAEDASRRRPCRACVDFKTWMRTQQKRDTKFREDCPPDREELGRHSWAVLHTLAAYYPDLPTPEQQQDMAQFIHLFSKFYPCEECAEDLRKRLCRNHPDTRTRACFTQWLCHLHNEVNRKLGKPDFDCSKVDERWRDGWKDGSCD
Hits are given with their value. In the library only some 4.3% were active in any assay of this set; here they are far more common.

How did O=C(Cc1n[nH]c(=O)c2ccccc12)OCC(=O)c1ccc(F)cc1 do in these assays?
CAL PDZ FP-1: inactive; DYRK1A inh: inactive; Rtt109 Vps75: inactive; CAL PDZ FP-2: inactive; ALR inh: inactive

How did O=C(O)c1cc(NS(=O)(=O)c2cccc3ccccc23)ccc1O do in these assays?
CAL PDZ FP-1: inactive; DYRK1A inh: inactive; Rtt109 Vps75: inactive; CAL PDZ FP-2: inactive; ALR inh: inactive

Results for COc1cccc(NC(=S)NNC(=O)C(C)n2nc(C)c([N+](=O)[O-])c2C)c1 (stereo not drawn) ?
CAL PDZ FP-1: inactive; DYRK1A inh: inactive; Rtt109 Vps75: inactive; CAL PDZ FP-2: inactive; ALR inh: 83.9

What do the screens show for `COCCN1C(=O)N[C@@H](c2cccc(F)c2)C(C(C)=O)=C1C`?
CAL PDZ FP-1: inactive; DYRK1A inh: inactive; Rtt109 Vps75: inactive; CAL PDZ FP-2: inactive; ALR inh: inactive

What do the screens show for `O=C(Nc1ccccc1N1CCCC1)C1CC(=O)N(Cc2ccccc2)C1` (stereo not drawn)?
CAL PDZ FP-1: inactive; DYRK1A inh: inactive; Rtt109 Vps75: inactive; CAL PDZ FP-2: inactive; ALR inh: 97

Results for CCCCN1C(=O)c2ccc(C(=O)OCC(=O)N3CCN(c4ccccc4)CC3)cc2C1=O ?
CAL PDZ FP-1: inactive; Rtt109 Vps75: inactive; CAL PDZ FP-2: inactive; ALR inh: inactive

How did O=c1c2ccccc2cnn1Cc1n[nH]c(=S)n1C1CC2CCC1C2 (stereo not drawn) do in these assays?
CAL PDZ FP-1: inactive; DYRK1A inh: inactive; Rtt109 Vps75: inactive; CAL PDZ FP-2: inactive; ALR inh: 85.8

What do the screens show for `COc1cccc(NC(=O)CSc2ncnc3c2cnn3Cc2ccccc2)c1`?
CAL PDZ FP-1: inactive; DYRK1A inh: inactive; Rtt109 Vps75: inactive; CAL PDZ FP-2: inactive; ALR inh: 90

Results for CN(C)C(=O)/C(C#N)=C\c1cc(Br)c(Sc2ccc(Cl)cc2)o1 ?
CAL PDZ FP-1: inactive; DYRK1A inh: inactive; Rtt109 Vps75: inactive; CAL PDZ FP-2: inactive; ALR inh: 93

How did COC(=O)c1c(N)sc(C(=O)N2CCOCC2)c1C do in these assays?
CAL PDZ FP-1: inactive; DYRK1A inh: inactive; Rtt109 Vps75: inactive; CAL PDZ FP-2: inactive; ALR inh: inactive

What do the screens show for `COc1ccc(-c2csc(N)n2)cc1F`?
CAL PDZ FP-1: inactive; DYRK1A inh: inactive; Rtt109 Vps75: inactive; ALR inh: 96

Results for CON(C)S(=O)(=O)c1cccc(C(=O)Nc2cccc(S(=O)(=O)NC3=NCCCCC3)c2)c1 ?
CAL PDZ FP-1: inactive; Rtt109 Vps75: inactive; CAL PDZ FP-2: inactive

What do the screens show for `CN(C(=O)c1ccc(NC(=O)C2CCCN(C(=O)OC(C)(C)C)C2)cc1)C1CCCC1` (stereo not drawn)?
CAL PDZ FP-1: inactive; DYRK1A inh: inactive; Rtt109 Vps75: inactive; CAL PDZ FP-2: inactive; ALR inh: inactive

What do the screens show for `Cc1nnc(SCC(=O)c2ccccc2)n1Cc1ccccc1`?
CAL PDZ FP-1: inactive; DYRK1A inh: inactive; Rtt109 Vps75: inactive; CAL PDZ FP-2: inactive; ALR inh: 85

Results for O=C(COC(=O)CNS(=O)(=O)c1ccc(Br)cc1Cl)Nc1ccc(N2CCOCC2)cc1 ?
CAL PDZ FP-1: inactive; DYRK1A inh: inactive; Rtt109 Vps75: inactive; CAL PDZ FP-2: inactive; ALR inh: 99

Results for O=c1c2ccccc2[nH]c(=S)n1CCCN1CCC(Cc2ccccc2)CC1 ?
CAL PDZ FP-1: inactive; DYRK1A inh: inactive; Rtt109 Vps75: inactive; CAL PDZ FP-2: inactive; ALR inh: inactive

What do the screens show for `COc1ccccc1OCC(=O)NCCS(=O)(=O)N1CCN(c2ccc(F)cc2)CC1`?
CAL PDZ FP-1: inactive; DYRK1A inh: inactive; Rtt109 Vps75: inactive; CAL PDZ FP-2: 54; ALR inh: inactive

What do the screens show for `CCOc1ccc(S(=O)(=O)N(C)c2ccc(OCC(=O)NCCc3ccc(OC)cc3)cc2)cc1`?
CAL PDZ FP-1: inactive; DYRK1A inh: inactive; Rtt109 Vps75: inactive; CAL PDZ FP-2: inactive; ALR inh: inactive

Results for CC1CCN(Cc2nnnn2CCCC(=O)N(C)C(C)c2ccccn2)CC1 (stereo not drawn) ?
CAL PDZ FP-1: inactive; DYRK1A inh: inactive; Rtt109 Vps75: inactive; CAL PDZ FP-2: inactive; ALR inh: inactive

What do the screens show for `CCCCC1(C)OC(=O)C(=Cc2ccc(N(CC)CC)cc2)C(=O)O1` (stereo not drawn)?
CAL PDZ FP-1: inactive; DYRK1A inh: inactive; Rtt109 Vps75: inactive; CAL PDZ FP-2: inactive; ALR inh: 96.6

How did Nc1ccccc1C(=O)N1CCCC1 do in these assays?
CAL PDZ FP-1: inactive; DYRK1A inh: inactive; Rtt109 Vps75: inactive; CAL PDZ FP-2: inactive; ALR inh: inactive

What do the screens show for `CCOC(=O)N1CCC(Nc2c(Nc3ccc(F)cc3)c(=O)c2=O)CC1`?
CAL PDZ FP-1: inactive; DYRK1A inh: inactive; Rtt109 Vps75: inactive; CAL PDZ FP-2: 59; ALR inh: inactive

Results for COc1ccc(C2=CSC3=NCCN23)cc1Cl ?
CAL PDZ FP-1: inactive; DYRK1A inh: inactive; Rtt109 Vps75: inactive; CAL PDZ FP-2: inactive; ALR inh: inactive

Results for Cc1ccccc1OCCC(=O)N1CCN(S(=O)(=O)c2ccc(Br)cc2)CC1 ?
CAL PDZ FP-1: inactive; DYRK1A inh: inactive; Rtt109 Vps75: inactive; CAL PDZ FP-2: inactive

What do the screens show for `COc1ccc(COC(=O)C2CC(=O)N(Cc3ccccc3)C2)cc1` (stereo not drawn)?
CAL PDZ FP-1: inactive; DYRK1A inh: inactive; Rtt109 Vps75: inactive; CAL PDZ FP-2: active

What do the screens show for `Cc1nn(CCC(=O)NNC(=S)Nc2ccc(F)cc2)c(C)c1[N+](=O)[O-]`?
CAL PDZ FP-1: inactive; DYRK1A inh: inactive; Rtt109 Vps75: inactive; CAL PDZ FP-2: inactive; ALR inh: inactive

Results for CC1=CC(C)C2COC(c3ccc[n+](C)c3)C1C2C (stereo not drawn) ?
CAL PDZ FP-1: inactive; DYRK1A inh: inactive; Rtt109 Vps75: inactive; CAL PDZ FP-2: inactive; ALR inh: inactive

Results for Cc1ccc(C(=O)NC(=S)NNS(=O)(=O)c2ccc(C)cc2)cc1 ?
CAL PDZ FP-1: inactive; DYRK1A inh: inactive; Rtt109 Vps75: inactive; ALR inh: 97.2

What do the screens show for `Cc1cc(C)c(S(=O)(=O)NCC(c2ccco2)N2CCc3ccccc3C2)c(C)c1` (stereo not drawn)?
CAL PDZ FP-1: inactive; DYRK1A inh: inactive; Rtt109 Vps75: inactive; CAL PDZ FP-2: inactive; ALR inh: inactive

What do the screens show for `CCN(CC)c1ccc(/C=N/N2CCN(c3ccccc3OC)CC2)cc1`?
CAL PDZ FP-1: inactive; Rtt109 Vps75: inactive; CAL PDZ FP-2: inactive; ALR inh: 99.0

What do the screens show for `[O-]/C(=C(\C(=S)NCc1ccccc1)[n+]1ccccc1)c1ccc(Cl)s1`?
CAL PDZ FP-1: inactive; DYRK1A inh: inactive; Rtt109 Vps75: inactive; CAL PDZ FP-2: inactive; ALR inh: inactive

How did Cc1c(Cl)c(C(=O)NNC(=S)Nc2ccc(F)cc2)nn1C do in these assays?
CAL PDZ FP-1: inactive; DYRK1A inh: inactive; Rtt109 Vps75: inactive; CAL PDZ FP-2: inactive; ALR inh: 81

How did Cc1cc(NC(=O)CN2CCN(c3ccc(O)cc3)CC2)no1 do in these assays?
DYRK1A inh: inactive; Rtt109 Vps75: inactive; CAL PDZ FP-2: inactive; ALR inh: 99

What do the screens show for `O=C(CSc1nc2c(sc3ccccc32)c(=O)n1CCCN1CCCC1)NCC1CCCO1` (stereo not drawn)?
CAL PDZ FP-1: inactive; DYRK1A inh: inactive; Rtt109 Vps75: inactive; CAL PDZ FP-2: inactive; ALR inh: inactive

What do the screens show for `N#Cc1ccc(OCC(=O)OCC(=O)Nc2ccc(N3CCOCC3)cc2)cc1`?
CAL PDZ FP-1: inactive; DYRK1A inh: inactive; Rtt109 Vps75: inactive; CAL PDZ FP-2: inactive; ALR inh: 94

Results for Cc1ccc(S(=O)(=O)N(C)c2ccc(OCC(=O)N3CCCCC3)cc2)cc1 ?
CAL PDZ FP-1: inactive; DYRK1A inh: inactive; Rtt109 Vps75: inactive; CAL PDZ FP-2: inactive; ALR inh: inactive
